Data reported in ChEMBL document CHEMBL4017460, “A Tobramycin Vector Enhances Synergy and Efficacy of Efflux Pump Inhibitors against Multidrug-Resistant Gram-Negative Bacteria” (J Med Chem, 2017).
≈ marks a conversion by molar mass, not a printed value. Calls of active or inactive are those of the source. The calls are words filed in the database; no cut-off is given here.

How the values were obtained:
Pseudomonas aeruginosa [1] = test: Antibacterial activity against XDR Pseudomonas aeruginosa isolate P262-101856 infected in Galleria mellonella assessed as protection against bacterial infection by measuring larval death at 75 mg/kg up to 24 hrs relative to control; type: functional
How it was run: (§1)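 G. mellonella larvae infected with 1.0 × 10^5/mL CFU of XDR P. aeruginosa 101856. A single-dose injection of agent, alone or with minocycline, given 2 h post-infection. Survival scored up to 24 h. 15 larvae per experiment from different batches, two experiments per dosage (n = 30). Significance 0 vs 24 h at P ≤ 0.05.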

Pseudomonas aeruginosa [2] = test: Antibacterial activity against Pseudomonas aeruginosa PAO1 assessed as ratio of MIC after 25 serial passages at sub-MIC to MIC after 1 passage by microbroth dilution assay; type: functional
[3] = tested on: Pseudomonas aeruginosa PAO1; test: Inhibition of RND efflux pump in Pseudomonas aeruginosa PAO1 assessed as potentiation of minocycline-induced antibacterial activity by measuring minocycline MIC at 8 ug/ml after 18 to 24 hrs by microbroth dilution assay (reference value: 8 ug/ml)
How it was run: (§2)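 Absolute minocycline MIC taken from checkerboard broth dilution with a fixed 8 μg/mL adjuvant. Inoculum was a 0.5 McFarland saline suspension diluted 1:50 in MHB, incubated 37 °C for 18 h. MIC is the lowest concentration with no growth.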

[4] = tested on: Pseudomonas aeruginosa PAO1; test: Inhibition of RND efflux pump in Pseudomonas aeruginosa PAO1 assessed as potentiation of minocycline-induced antibacterial activity at 8 ug/ml after 18 to 24 hrs by checker board assay
How it was run: (§3)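 Checkerboard in MHB: antibiotic 2-fold diluted along one axis, test agent 2-fold diluted along the other. Overnight culture standardized to 0.5 McFarland in saline, diluted 1:50 in MHB, added to wells, incubated 37 °C for 18 h. MIC is the lowest concentration with no growth. FIC = MIC in combination / MIC alone; FIC index = sum of both FICs.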

Pseudomonas aeruginosa [5] = test: Antibacterial activity against Pseudomonas aeruginosa PAO1 after 18 to 24 hrs by microbroth dilution assay; type: functional; how it was run: as §3
Klebsiella pneumoniae [6] = test: Inhibition of RND efflux pump in Klebsiella pneumoniae isolate 116381 assessed as potentiation of minocycline-induced antibacterial activity at 8 ug/ml after 18 to 24 hrs by microbroth dilution assay; how it was run: as §3
Enterobacter cloacae [7] = test: Antibacterial activity against Enterobacter cloacae isolate 117029 after 18 to 24 hrs by microbroth dilution assay; type: functional; how it was run: as §3
Enterobacter cloacae [8] = test: Inhibition of RND efflux pump in Enterobacter cloacae isolate 117029 assessed as potentiation of minocycline-induced antibacterial activity by measuring minocycline MIC at 8 ug/ml after 18 to 24 hrs by microbroth dilution assay (reference value: 128 to 256 ug/ml); how it was run: as §2
Pseudomonas aeruginosa [9] = test: (§4) Inhibition of RND efflux pump in XDR Pseudomonas aeruginosa isolate P262-101856 infected in Galleria mellonella assessed as potentiation of minocycline-induced antibacterial activity by measuring larval death rate at 75 mg/kg co-treated with 75 mg/kg minocycline measured after 24 hrs relative to control; type: organism-based; set-up: scale not given: the % may be the effect or the level left; how it was run: as §1
Klebsiella pneumoniae [10] = test: Antibacterial activity against Klebsiella pneumoniae isolate 116381 after 18 to 24 hrs by microbroth dilution assay; type: functional; how it was run: as §3
[11] = tested on: Pseudomonas aeruginosa PAO1; test: Inhibition of RND efflux pump in Pseudomonas aeruginosa PAO1 assessed as increase in tetracycline uptake up to 8.2 ug/ml measured at 1 min interval for 30 mins by fluorescence assay
How it was run: (§5)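 Tetracycline uptake assay in P. aeruginosa PAO1: enhancement of tetracycline fluorescence as it enters cells, monitored with compound present at several concentrations.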

Enterobacter cloacae [12] = test: Inhibition of RND efflux pump in Enterobacter cloacae isolate 117029 assessed as potentiation of minocycline-induced antibacterial activity at 8 ug/ml after 18 to 24 hrs by microbroth dilution assay; how it was run: as §3
Klebsiella pneumoniae [13] = test: Inhibition of RND efflux pump in Klebsiella pneumoniae isolate 116381 assessed as potentiation of minocycline-induced antibacterial activity by measuring minocycline MIC at 8 ug/ml after 18 to 24 hrs by microbroth dilution assay (reference value: 128 ug/ml); how it was run: as §2
[14] = tested on: Pseudomonas aeruginosa PAO1; test: Inhibition of RND efflux pump in Pseudomonas aeruginosa PAO1 assessed as potentiation of minocycline-induced antibacterial activity by measuring fold reduction in minocycline MIC at 8 ug/ml after 18 to 24 hrs by microbroth dilution assay relative to minocycline alone; how it was run: as §2
[15] = tested on: Pseudomonas aeruginosa PAO1; test: Inhibition of RND efflux pump in Pseudomonas aeruginosa PAO1 assessed as increase in tetracycline uptake at 13.6 ug/ml measured at 1 min interval for 30 mins by fluorescence assay; how it was run: as §5
[16] = tested on: Pseudomonas aeruginosa PAO1; test: Inhibition of RND efflux pump in Pseudomonas aeruginosa PAO1 assessed as potentiation of minocycline-induced antibacterial activity by measuring ratio of minocycline MIC after 25 serial passages to minocycline MIC at sub-MIC after 18 to 24 hrs by microbroth dilution assay
[17] = Toxicity in Galleria mellonella assessed as death at 100 mg/kg after 24 hrs relative to control; type: organism-based; conditions: in vivo, read-out: Activity
Pseudomonas aeruginosa [18] = test: Induction of cytoplasmic membrane depolarization in Pseudomonas aeruginosa PAO1 at 16 ug/ml by DiSC3(5) dye based fluorescence assay; type: functional
How it was run: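 Cytoplasmic membrane depolarization in P. aeruginosa PAO1, monitored by DiSC3(5) fluorescence across a range of compound concentrations. Colistin served as positive control.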

Pseudomonas aeruginosa [19] = test: Induction of outer membrane permeabilization in Pseudomonas aeruginosa PAO1 assessed as increase in tetracycline uptake at 29 ug/ml measured at 1 min interval for 30 mins by fluorescence assay; type: functional; how it was run: as §5
[20] = tested on: Pseudomonas aeruginosa PAO1; test: Inhibition of RND efflux pump in Pseudomonas aeruginosa PAO1 assessed as increase in tetracycline uptake up to 5.7 ug/ml measured at 1 min interval for 30 mins by fluorescence assay
Pseudomonas aeruginosa [21] = test: as §4, with “survival” for “death”; type: organism-based; how it was run: as §1
Pseudomonas aeruginosa [22] = test: Induction of membrane destabilization in Pseudomonas aeruginosa PAO1 assessed as increase in tetracycline uptake at 5 ug/ml measured at 1 min interval for 30 mins by fluorescence assay; type: functional

Compound: CN(C)c1ccc(O)c2c1C[C@H]1C[C@H]3[C@H](N(C)C)C(O)=C(C(N)=O)C(=O)[C@@]3(O)C(O)=C1C2=O [MINOCYCLINE]
- Activity (Pseudomonas aeruginosa [1]): 100%
- Ratio (Pseudomonas aeruginosa [2]): 16

Compound: NC[C@H]1O[C@H](O[C@H]2[C@H](OCCCCCCCCCCN3CCN(Cc4cccc5ccccc45)CC3)[C@@H](O[C@H]3O[C@H](CO)[C@@H](O)[C@H](N)[C@H]3O)[C@H](N)C[C@@H]2N)[C@H](N)C[C@@H]1O.O=C(O)C(F)(F)F.O=C(O)C(F)(F)F.O=C(O)C(F)(F)F.O=C(O)C(F)(F)F.O=C(O)C(F)(F)F.O=C(O)C(F)(F)F.O=C(O)C(F)(F)F
- MIC [3]: 1 µg/mL
- fractional inhibitory concentration index (FICI) [4]: 0.125 to 0.14
- MIC (Pseudomonas aeruginosa [5]): > 512 µg/mL

Compound: Fc1ccc([C@@H]2CCNC[C@H]2COc2ccc3c(c2)OCO3)cc1 [PAROXETINE]
- fractional inhibitory concentration index (FICI) (Klebsiella pneumoniae [6]): 0.63
- MIC [3]: 8 µg/mL
- MIC (Enterobacter cloacae [7]): 64 µg/mL (≈ 194 µM)
- fractional inhibitory concentration index (FICI) [4]: 1.02
- MIC (Enterobacter cloacae [8]): 64 µg/mL
- MIC (Pseudomonas aeruginosa [5]): 512 µg/mL (≈ 1550 µM)
- Activity (Pseudomonas aeruginosa [9]): 100%
- MIC (Klebsiella pneumoniae [10]): 128 µg/mL (≈ 389 µM)
- inhibition [11]: inactive
- fractional inhibitory concentration index (FICI) (Enterobacter cloacae [12]): 0.5
- MIC (Klebsiella pneumoniae [13]): 128 µg/mL

Compound: NC[C@H]1O[C@H](O[C@H]2[C@H](O)[C@@H](O[C@H]3O[C@H](CO)[C@@H](O)[C@H](N)[C@H]3O)[C@H](N)C[C@@H]2N)[C@H](N)C[C@@H]1O [TOBRAMYCIN]
- fractional inhibitory concentration index (FICI) [4]: 1.06
- MIC (Pseudomonas aeruginosa [5]): 0.25 µg/mL (≈ 0.535 µM)
- Ratio (Pseudomonas aeruginosa [2]): 256

Compound: NC[C@@H]1CN[C@@H](C(=O)N[C@H](CCc2ccccc2)C(=O)Nc2ccc3ccccc3c2)C1
- fractional inhibitory concentration index (FICI) (Klebsiella pneumoniae [6]): 0.06
- MIC [3]: 1 µg/mL
- MIC (Enterobacter cloacae [7]): 64 µg/mL (≈ 149 µM)
- fractional inhibitory concentration index (FICI) [4]: 0.13
- MIC (Enterobacter cloacae [8]): 8 µg/mL
- fold change (FC) [14]: 8
- MIC (Pseudomonas aeruginosa [5]): 256 µg/mL (≈ 595 µM)
- MIC (Klebsiella pneumoniae [10]): 256 µg/mL (≈ 595 µM)
- inhibition [15]: Active
- fractional inhibitory concentration index (FICI) (Enterobacter cloacae [12]): 0.13
- MIC (Klebsiella pneumoniae [13]): 4 µg/mL
- Ratio [16]: 4
- mortality at 24 h [17]: 80%

Compound: Cl.Cl.Cl.Cl.Cl.Cl.Cl.NC[C@H]1O[C@H](O[C@H]2[C@H](OCCCCN3CCN(Cc4cccc5ccccc45)CC3)[C@@H](O[C@H]3O[C@H](CO)[C@@H](O)[C@H](N)[C@H]3O)[C@H](N)C[C@@H]2N)[C@H](N)C[C@@H]1O
- MIC [3]: 4 µg/mL
- fractional inhibitory concentration index (FICI) [4]: 0.25 to 0.5
- MIC (Pseudomonas aeruginosa [5]): 512 µg/mL

Compound: Cl.Cl.Cl.Cl.Cl.Cl.Cl.NC[C@H]1O[C@H](O[C@H]2[C@H](OCCN3CCN(Cc4cccc5ccccc45)CC3)[C@@H](O[C@H]3O[C@H](CO)[C@@H](O)[C@H](N)[C@H]3O)[C@H](N)C[C@@H]2N)[C@H](N)C[C@@H]1O
- MIC [3]: 4 µg/mL
- fractional inhibitory concentration index (FICI) [4]: 0.53
- MIC (Pseudomonas aeruginosa [5]): 128 µg/mL

Compound: Cetrimonium bromide
- fractional inhibitory concentration index (FICI) [4]: 0.75

Compound: COLISTIN
- fractional inhibitory concentration index (FICI) [4]: 0.5
- Activity (Pseudomonas aeruginosa [18]): Active
- Activity (Pseudomonas aeruginosa [19]): Active
- Ratio (Pseudomonas aeruginosa [2]): > 1024

Compound: Cl.Cl.Cl.Cl.Cl.Cl.Cl.NC[C@H]1O[C@H](O[C@H]2[C@H](OCCCCCCCCN3CCN(Cc4cccc5ccccc45)CC3)[C@@H](O[C@H]3O[C@H](CO)[C@@H](O)[C@H](N)[C@H]3O)[C@H](N)C[C@@H]2N)[C@H](N)C[C@@H]1O
- MIC [3]: 2 µg/mL
- fractional inhibitory concentration index (FICI) [4]: 0.125 to 0.25
- MIC (Pseudomonas aeruginosa [5]): > 512 µg/mL

Compound: c1ccc2c(CN3CCNCC3)cccc2c1
- inhibition [20]: inactive
- Survival (Pseudomonas aeruginosa [21]): 0%
- fractional inhibitory concentration index (FICI) (Klebsiella pneumoniae [6]): 0.25 to 0.38
- MIC [3]: 8 µg/mL
- MIC (Enterobacter cloacae [7]): > 512 µg/mL
- fractional inhibitory concentration index (FICI) [4]: 1.02
- Activity (Pseudomonas aeruginosa [1]): 100%
- MIC (Enterobacter cloacae [8]): 128 µg/mL
- MIC (Pseudomonas aeruginosa [5]): 512 µg/mL (≈ 2260 µM)
- Activity (Pseudomonas aeruginosa [9]): 100%
- MIC (Klebsiella pneumoniae [10]): > 512 µg/mL
- fractional inhibitory concentration index (FICI) (Enterobacter cloacae [12]): > 0.5
- MIC (Klebsiella pneumoniae [13]): 128 µg/mL

Compound: N#CC(C#N)=NNc1cccc(Cl)c1
- Activity (Pseudomonas aeruginosa [22]): Active

Compound: Cl.Cl.Cl.Cl.Cl.Cl.Cl.NC[C@H]1O[C@H](O[C@H]2[C@H](OCCCCCCN3CCN(Cc4cccc5ccccc45)CC3)[C@@H](O[C@H]3O[C@H](CO)[C@@H](O)[C@H](N)[C@H]3O)[C@H](N)C[C@@H]2N)[C@H](N)C[C@@H]1O
- MIC [3]: 4 µg/mL
- fractional inhibitory concentration index (FICI) [4]: 0.25 to 0.5
- MIC (Pseudomonas aeruginosa [5]): > 512 µg/mL
